# Measurements from different studies.
# Protocols differ between the studies behind these lines.
# Target: Myotonin-protein kinase (DMPK, Homo sapiens, UniProt Q09013)
# Sequence (Q09013 1-629, as in one of the studies): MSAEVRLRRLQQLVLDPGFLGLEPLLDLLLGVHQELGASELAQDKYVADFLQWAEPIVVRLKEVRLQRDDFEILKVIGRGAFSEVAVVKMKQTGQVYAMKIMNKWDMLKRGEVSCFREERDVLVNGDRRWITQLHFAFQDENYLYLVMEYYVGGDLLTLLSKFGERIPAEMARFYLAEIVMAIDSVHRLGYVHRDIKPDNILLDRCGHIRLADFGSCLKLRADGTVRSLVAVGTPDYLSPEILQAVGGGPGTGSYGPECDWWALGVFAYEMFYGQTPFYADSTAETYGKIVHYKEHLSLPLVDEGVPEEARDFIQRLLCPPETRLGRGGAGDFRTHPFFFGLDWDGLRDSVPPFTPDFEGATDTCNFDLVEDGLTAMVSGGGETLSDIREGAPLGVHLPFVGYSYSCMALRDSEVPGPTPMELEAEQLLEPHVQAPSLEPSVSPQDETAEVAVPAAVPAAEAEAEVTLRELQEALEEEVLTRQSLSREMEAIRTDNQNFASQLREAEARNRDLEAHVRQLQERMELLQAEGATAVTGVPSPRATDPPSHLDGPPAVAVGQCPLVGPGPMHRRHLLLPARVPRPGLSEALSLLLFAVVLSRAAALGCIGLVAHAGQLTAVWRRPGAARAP
Structure (SMILES),assay,setting,remaining binding [%]
O=C(NCC1CCOCC1)c1n[nH]cc1NC(=O)c1c(F)cccc1F,"binding, competition with immobilised ligand",1 µM,38
N[C@@H]1CCN(c2nccc(-c3cnn4ncccc34)n2)C1,binding,1 µM,94
COc1cccc(CNC(=O)c2nc3scc(COCc4ccc(C(=O)O)cc4)c3c(=O)[nH]2)c1,"cell-free assay, competition with immobilised ligand",1 µM,85.4
CN(C)c1ncc(F)c(-c2cnn3ncccc23)n1,binding,1 µM,100
O=C(c1ccc(Nc2ncc(Cl)c(-c3cc4ccccc4s3)n2)cc1)N1CCC(N2CCCC2)CC1,"binding, competition with immobilised ligand",1 µM,75
CNCc1ccccc1-c1csc([C@H](C)Nc2nc(C)nc3cc(OC)c(OC)cc23)c1,"cell-free assay, competition with immobilised ligand",1 µM,85
O=C(c1ccc(Nc2ncc(Cl)c(-c3ccc(Cl)s3)n2)cc1)N1CCC(N2CCCC2)CC1,"binding, competition with immobilised ligand",1 µM,100
O=c1nc(-c2ccccn2)sc2ccccc12,"binding, competition with immobilised ligand",1 µM,100
C[C@@H]1CCN(c2nccc(-c3cnn4ncccc34)n2)C1,binding,1 µM,90
CNC(=O)[C@@H]1CC[C@@H](n2c(-c3ccc4cnccc4c3)nc3ccc(C(=O)NCc4cccc(C(N)=O)c4)cc32)C1,"binding, competition with immobilised ligand",1 µM,86
CN(C)c1nccc(-c2cnc3ncccn23)n1,binding,1 µM,82
COc1cnc(Nc2cccc(S(N)(=O)=O)c2)nc1N1CCN(c2ccccc2)C(=O)C1,"binding, competition with immobilised ligand",1 µM,100
CN(c1nccc(-c2cnn3ncccc23)n1)C1CC1,binding,1 µM,100
FC(F)(F)Oc1cccc(-c2cnc3ccc(-c4ccncc4)nn23)c1,"cell-free assay, competition with immobilised ligand",5 µM,99
Cn1nc(C(=O)NCc2ccc(C(=O)O)cc2)cc1-c1ccc2[nH]ccc2c1,"cell-free assay, competition with immobilised ligand",0.1 µM,76
CC1CCCN1c1nccc(-c2cnn3ncccc23)n1 (stereo not shown),binding,1 µM,94
C[C@@H](c1ccc(-n2cnc3c(N)ncnc32)cc1)N1CCc2nn(C)c(Cc3ccccc3)c2C1=O,"binding, competition with immobilised ligand",0.1 µM,86
CCC(=O)N[C@H]1CC[C@@H](C(=O)N(C)c2ccc(-c3nc4ccccc4o3)cc2)C1,"cell-free assay, competition with immobilised ligand",1 µM,100
CN(CCCC(F)(F)F)c1nccc(-c2cnn3ncccc23)n1,binding,1 µM,80
Cc1cnc(Nc2ccc(C(=O)N3CCC(N4CCCC4)CC3)cc2)nc1-c1cc2ccccc2s1,"binding, competition with immobilised ligand",1 µM,100
Nc1cnc(N2CCc3cc(S(=O)(=O)Nc4c(F)cc(Cl)cc4F)cc(N4CCCC4=O)c32)nc1,"cell-free assay, competition with immobilised ligand",1 µM,100
c1cncc(-c2cccc(Nc3nccc(NC4CCCCC4)n3)c2)c1,"binding, competition with immobilised ligand",10 µM,100
